Assay outcomes deposited in PubChem by Sanford-Burnham Center for Chemical Genomics.
hiPSC survival = enhancers of human iPSC single-cell survival; 0.044% of 360,000 active; hiPSC single-cell survival, ATPlite luminescence; 100% = ROCK inhibitor wells, 0% = DMSO; survival enhancement, % at 20 µM; in the data active = survival enhancement above about 18%;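 also: cells exposed to compounds for 16 hours before the ATP read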
FLuc inhib CS = counter-screen for luciferase assay inhibitors: firefly luciferase inhibition; ATPLite firefly luciferase biochemical luminescence, 10 min; AID 1006; inhibition, % at 10 µM; 1.5% of 200,000 active; P08659;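 active = inhibition above about 50% when tested at 10 µM, limit read from the data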
Target sequence (P08659 whole entry, looked up): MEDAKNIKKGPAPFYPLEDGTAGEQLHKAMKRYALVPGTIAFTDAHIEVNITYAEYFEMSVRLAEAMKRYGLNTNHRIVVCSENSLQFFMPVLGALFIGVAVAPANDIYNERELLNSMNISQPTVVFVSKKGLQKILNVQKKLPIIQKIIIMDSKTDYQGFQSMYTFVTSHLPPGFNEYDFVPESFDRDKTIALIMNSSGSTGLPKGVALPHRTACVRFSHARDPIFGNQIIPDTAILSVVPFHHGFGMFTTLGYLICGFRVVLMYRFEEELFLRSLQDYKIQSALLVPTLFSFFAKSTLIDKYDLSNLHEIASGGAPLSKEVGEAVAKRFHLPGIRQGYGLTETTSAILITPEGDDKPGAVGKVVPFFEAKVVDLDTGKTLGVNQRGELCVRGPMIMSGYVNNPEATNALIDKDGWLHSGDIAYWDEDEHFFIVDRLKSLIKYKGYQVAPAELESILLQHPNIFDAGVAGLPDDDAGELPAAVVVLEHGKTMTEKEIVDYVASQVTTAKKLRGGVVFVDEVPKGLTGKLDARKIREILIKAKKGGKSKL
MIN6 prolif = inducers of beta-cell replication in MIN6 cells; 0.29% of 330,000 active; proliferation, % at 10 µM; AID 2380; MIN6 cells proliferation, ATPlite luminescence, 48 h; cells starved in 0.2% serum; 100% = growth in 10% serum;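 active = compounds whose signal lies at least 3.5 SD above the mean of all wells on their plate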
PPC-1+TRAIL kill = PPC-1 cancer cell killing with TRAIL present | 0.41% of 220,000 active | PPC-1 cells + TRAIL, ATPLite viability luminescence | cell killing (% activity), % at 4 µM or 5 µM | AID 1443;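 active = cell killing above 50% in the first pass at 4 µM, then a duplicate retest at 5 µM averaging 50% or more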
TRAIL sens C8 = caspase-8 TRAIL sensitization | NB7+C8 cells + TRAIL, ATPlite viability luminescence | inhibition (viability loss, TRAIL sensitization), % at 10 µM | 1% of 360,000 active | AID 624354;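 active = compounds causing at least 50% loss of cell viability in the single-dose screen, relative to plate controls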
FLuc act counter = affects firefly luciferase, flagging false hits in luciferase stimulation screens; activation factor at 10 µM; P08659; ATPlite luciferase biochemical, luminescence, 10 min; 0 = ATP-free wells, 1 = DMSO control; AID 1027; 200,000 tested, under 10 active;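 active = luciferase activation factor, scaled between plate controls, of at least 2 with compound at 10 µM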
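System: luciferase plus luciferin reagent, cell-free; medium: PBS as buffer for the ATP substrate; dosing: test compounds dosed from 2 mM stocks in 100% DMSO; timing: 10 min post-reagent at room temperature; measured by: luminescence measurement of luciferase light output; evaluation: luciferase activation, seen as luminescence increase over controls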
Numbers stand for hits. Only some compounds are listed: those with a hit (about 1.8% of all), similar ones and a draw of the others.

Screening CCCOc1ccc(C(=O)Nc2ccc(Cl)cn2)cc1 returned hiPSC survival inactive, FLuc inhib CS 53, MIN6 prolif inactive, PPC-1+TRAIL kill inactive, TRAIL sens C8 inactive and FLuc act counter inactive.
Screening COC(=O)c1ccc(-n2c(C)cc(C(=O)CSc3cccc[n+]3[O-])c2C)cc1 returned hiPSC survival inactive, FLuc inhib CS inactive, MIN6 prolif inactive, PPC-1+TRAIL kill inactive, TRAIL sens C8 inactive and FLuc act counter inactive.
For N#CC1=C(N)OC2=C(C(=O)CC(c3ccccc3)C2)C1c1ccoc1 (centres undefined) the results were hiPSC survival inactive, FLuc inhib CS inactive, MIN6 prolif inactive, PPC-1+TRAIL kill 85, TRAIL sens C8 inactive and FLuc act counter inactive.
CCOc1ccc(N2CC(C(=O)NC3CCCC3)CC2=O)cc1 (centres undefined) was read as hiPSC survival inactive, MIN6 prolif inactive and TRAIL sens C8 inactive.
Screening CCC(=O)OCOc1ccc(/C=C2/CCC(CN(C)C)C2=O)cc1 (centres undefined) returned hiPSC survival inactive and TRAIL sens C8 72.2.
O=C(Nc1ccncc1)c1ccccc1F was read as hiPSC survival 24, FLuc inhib CS inactive, MIN6 prolif inactive, PPC-1+TRAIL kill inactive, TRAIL sens C8 inactive and FLuc act counter inactive.
`O=[N+]([O-])c1ccc(-n2nnnc2CN2CCOCC2)cc1` gave hiPSC survival inactive, FLuc inhib CS inactive, MIN6 prolif inactive, PPC-1+TRAIL kill inactive, TRAIL sens C8 inactive and FLuc act counter inactive.
O=C(NCCc1ccccc1)C1CCC(CNS(=O)(=O)c2ccc(F)cc2)CC1 (centres undefined) was read as hiPSC survival inactive, MIN6 prolif inactive and TRAIL sens C8 inactive.
For O=c1c2ccccc2c(/C=N/c2nnc(Cc3ccccc3)s2)c(O)n1-c1ccc(Cl)cn1 the results were hiPSC survival inactive, FLuc inhib CS 50.2, MIN6 prolif inactive, PPC-1+TRAIL kill inactive, TRAIL sens C8 inactive and FLuc act counter inactive.
C[C@@H](NC(=O)c1ncn2c1c(=O)[nH]c1cccnc12)c1ccccc1 was read as hiPSC survival inactive and TRAIL sens C8 inactive.
For CON=C1C=C(C)C(=O)C(C)=C1C the results were hiPSC survival inactive and TRAIL sens C8 inactive.
`Nc1ccc2nn(-c3ccc(F)cc3)nc2c1` gave hiPSC survival inactive, MIN6 prolif inactive and TRAIL sens C8 inactive.
C=CCn1c2ccccc2c(=O)c2cc(C#CC3(O)CCCCC3)ccc21 was read as hiPSC survival inactive, MIN6 prolif inactive and TRAIL sens C8 81.
COc1ccc(/C=N\NC(=O)C2=NNC(=O)C2C)cc1 (centres undefined) was read as hiPSC survival inactive, FLuc inhib CS 69, MIN6 prolif inactive, PPC-1+TRAIL kill inactive, TRAIL sens C8 inactive and FLuc act counter inactive.
Screening O=C(Nc1ccc(F)cc1)c1ccccc1F returned hiPSC survival inactive, FLuc inhib CS inactive, MIN6 prolif inactive, PPC-1+TRAIL kill inactive, TRAIL sens C8 inactive and FLuc act counter inactive.
Screening CCOC(=O)C1(C)CCN1C(=O)c1ccc(C)cc1 (centres undefined) returned hiPSC survival inactive and TRAIL sens C8 inactive.
For O=C(NC(=S)/C(=C1\CCCCCN1)[N+](=O)[O-])c1ccccc1 the results were hiPSC survival inactive, MIN6 prolif inactive and TRAIL sens C8 78.5.
`CN(C(=O)COC(=O)c1nc(Cl)c(Cl)c(Cl)c1Cl)C1CCS(=O)(=O)C1` (centres undefined) gave hiPSC survival 42, FLuc inhib CS inactive, PPC-1+TRAIL kill inactive, TRAIL sens C8 inactive and FLuc act counter inactive.
O=C(Nn1cnnc1)c1cc(Br)ccc1Cl was read as hiPSC survival inactive, MIN6 prolif inactive and TRAIL sens C8 inactive.
For O=C1N=C(N2CCN(c3ccccc3)CC2)S/C1=C\c1ccco1 the results were hiPSC survival inactive, FLuc inhib CS 61, MIN6 prolif inactive, PPC-1+TRAIL kill inactive, TRAIL sens C8 inactive and FLuc act counter inactive.
Screening N#C/C(=C\c1ccc([N+](=O)[O-])cc1)c1ccccn1 returned hiPSC survival inactive, FLuc inhib CS inactive, MIN6 prolif inactive, PPC-1+TRAIL kill inactive, TRAIL sens C8 inactive and FLuc act counter inactive.
For Cc1cccc(C)c1NC(=O)C(c1cccc2ccccc12)n1c(=O)c(-c2cc3ccccc3[nH]2)nc2ccccc21 (centres undefined) the results were TRAIL sens C8 inactive.
Screening CCC(c1nnc(SCC(=O)Nc2ccc(C(=O)N(C)C)cc2)n1Cc1ccccc1)N(C)C (centres undefined) returned hiPSC survival inactive, MIN6 prolif inactive and TRAIL sens C8 inactive.
`CC(=NOC(=O)C1CCCCC1)c1nccs1` gave hiPSC survival inactive and TRAIL sens C8 inactive.
COc1ccc(OCc2nc3ccccc3[nH]2)cc1 was read as hiPSC survival inactive, FLuc inhib CS 70.4, MIN6 prolif inactive, PPC-1+TRAIL kill inactive, TRAIL sens C8 inactive and FLuc act counter inactive.
COc1ccc2c(c1)CC/C2=N\OC(=O)c1ccccc1C was read as hiPSC survival inactive, FLuc inhib CS 75, MIN6 prolif inactive, PPC-1+TRAIL kill inactive, TRAIL sens C8 inactive and FLuc act counter inactive.
Screening CN(C(=O)c1ccccc1)c1nc2ccccc2s1 returned hiPSC survival inactive, FLuc inhib CS 84, MIN6 prolif inactive, PPC-1+TRAIL kill inactive, TRAIL sens C8 72 and FLuc act counter inactive.
O=C(NCc1ccccc1Br)c1cccc2c1C(=O)c1ccc(-c3ccc(OC(F)(F)F)cc3)cc1S2(=O)=O was read as hiPSC survival inactive, MIN6 prolif inactive and TRAIL sens C8 53.9.
Screening CN(Cc1ccccc1)C(=O)c1ccc(Nc2nc(C(N)Cc3ccc(C(F)(F)F)cc3)cs2)nc1 (centres undefined) returned hiPSC survival inactive and TRAIL sens C8 93.
Cc1ccc2nc(/C(C#N)=C\c3ccc([N+](=O)[O-])o3)[nH]c2c1 was read as hiPSC survival inactive, FLuc inhib CS inactive, MIN6 prolif inactive, PPC-1+TRAIL kill inactive, TRAIL sens C8 81 and FLuc act counter inactive.
Cc1ccccc1C(=O)N1CCC[C@@H]1C(=O)N1CCC[C@H]1C(=O)NCc1ccncc1 was read as hiPSC survival inactive and TRAIL sens C8 inactive.
`Cc1ccc(C(=O)Nc2cccc(-c3ccc(N4CCOCC4)nn3)c2)cc1C` gave hiPSC survival inactive, MIN6 prolif inactive and TRAIL sens C8 inactive.
Screening COc1ccc(-c2cn3cc(C)ccc3n2)cc1Br returned hiPSC survival inactive, FLuc inhib CS 94, MIN6 prolif inactive, PPC-1+TRAIL kill 87, TRAIL sens C8 75 and FLuc act counter inactive.
For N/C(=N\OC(=O)c1ccc2c(c1)OCO2)c1cccc(Br)c1 the results were hiPSC survival inactive, FLuc inhib CS 96, MIN6 prolif inactive, PPC-1+TRAIL kill inactive, TRAIL sens C8 inactive and FLuc act counter inactive.
Screening CC(=O)Oc1ccc(-c2nc(-c3cccnc3)no2)cc1 returned hiPSC survival inactive, FLuc inhib CS 60, MIN6 prolif inactive, PPC-1+TRAIL kill inactive, TRAIL sens C8 inactive and FLuc act counter inactive.
For C=CCn1c2ccccc2c(=O)c2cc(C#CC[C@@H](C)O)ccc21 the results were hiPSC survival inactive, MIN6 prolif inactive and TRAIL sens C8 53.
